# Reference: ChEMBL document CHEMBL2203149, “Carvacrol decreases neuronal excitability by inhibition of voltage-gated sodium channels” (J Nat Prod, 2012)
# Calls of active or inactive are those of the source.
# How the values were obtained:
# [1] = Reduction in amplitude of compound action potential in bullfrog sciatic nerve at 0.5 mM after 15 mins by electrophysiology; assay type: functional, Rana catesbeiana; settings: Aquarana catesbeiana, 0.25 h
# [2] = Reduction in amplitude of compound action potential in frog sciatic nerve by electrophysiology; assay type: functional, tissue-based, Anura
# Sciatic nerve [3] = test: Reduction in peak-to-peak amplitude of compound action potential in Wistar rat sciatic nerve at 1 mM after 180 mins by electrophysiology; assay type: functional, tissue-based
# Method in brief: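 Sciatic nerve from Wistar rats (200–300 g, both sexes) held in a moist chamber, with a 15–20 mm segment immersed in Locke's solution that carried the drug (DMSO ≤0.2% v/v). One end was stimulated and evoked CAPs were recorded 40–50 mm away. Exposure lasted 180 min and began after at least 30 min of stable amplitude. Read-out was peak-to-peak amplitude, at 18–22 °C, n = 5, followed by 180 min washout.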
# Sciatic nerve [4] = test: Reduction in peak-to-peak amplitude of compound action potential in Wistar rat sciatic nerve at 1 mM after 180 mins and measured after 180 mins washout by electrophysiology; assay type: functional, tissue-based
# Method in brief: (§1)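 Evoked compound action potentials in Wistar rat sciatic nerve, recorded 40–50 mm from the stimulating electrodes and sampled at 20 kHz. The segment was bathed in Locke's solution carrying the drug (0.03–1 mM) after at least 30 min of stable amplitude. Exposure lasted 180 min, then 180 min washout. Peak-to-peak amplitude, n = 5 per concentration; IC50 from a logistic fit at 180 min.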
# Sciatic nerve [5] = test: Reduction in peak-to-peak amplitude of compound action potential in Wistar rat sciatic nerve at 0.3 mM after 180 mins by electrophysiology; assay type: functional, tissue-based; method in brief: as §1
# Sciatic nerve [6] = test: Reduction in peak-to-peak amplitude of compound action potential in Wistar rat sciatic nerve after 180 mins by electrophysiology; assay type: functional, tissue-based; settings: 3 h; method in brief: as §1
# Sciatic nerve [7] = test: Inhibition of first component amplitude of compound action potential in Wistar rat Aalpha sciatic nerve after 180 mins by electrophysiology; assay type: functional, tissue-based; method in brief: as §1
# Sciatic nerve [8] = test: Inhibition of second component amplitude of compound action potential in Wistar rat Abeta and Agamma sciatic nerve within 60 mins by electrophysiology; assay type: functional, tissue-based; method in brief: as §1
# [9] = […] of Wistar rat sciatice nerve fiber excitability assessed as increase in rheobase at 0.6 mM (reference value: 3.30 +/- 0.06 V); assay type: functional
# [10] = […] of Wistar rat sciatice nerve fiber excitability assessed as increase in chronaxy measured as time at 0.6 mM (reference value: 59.6 +/- 1.2 microsec); assay type: functional
# [11] = Effect on action potential in Wistar rat DRG neuron assessed as amplitude reduction at 0.03 mM after 12 to 48 hrs by patch-clamp recordings (reference value: 79 +/- 1.3 mV); assay type: functional
# [12] = Effect on action potential in Wistar rat DRG neuron assessed as amplitude reduction at 0.1 mM after 12 to 48 hrs by patch-clamp recordings (reference value: 79 +/- 1.3 mV); assay type: functional
# [13] = Effect on action potential in Wistar rat DRG neuron assessed as amplitude reduction at 0.3 mM after 12 to 48 hrs by patch-clamp recordings (reference value: 79 +/- 1.3 mV); assay type: functional
# [14] = Effect on action potential in Wistar rat DRG neuron assessed as amplitude reduction at 0.6 mM after 12 to 48 hrs by patch-clamp recordings (reference value: 79 +/- 1.3 mV); assay type: functional
# [15] = Effect on action potential in Wistar rat DRG neuron assessed as amplitude reduction at 1 mM after 12 to 48 hrs by patch-clamp recordings (reference value: 79 +/- 1.3 mV); assay type: functional
# [16] = Effect on action potential in Wistar rat DRG neuron assessed as amplitude reduction at 3 mM after 12 to 48 hrs by patch-clamp recordings (reference value: 79 +/- 1.3 mV); assay type: functional
# [17] = Effect on action potential in Wistar rat DRG neuron assessed as resting potential at 0.03 mM after 12 to 48 hrs by patch-clamp recordings (reference value: -60 +/- 1.1 mV); assay type: functional
# [18] = Effect on action potential in Wistar rat DRG neuron assessed as resting potential at 0.1 mM after 12 to 48 hrs by patch-clamp recordings (reference value: -60 +/- 1.1 mV); assay type: functional
# [19] = Effect on action potential in Wistar rat DRG neuron assessed as resting potential at 0.3 mM after 12 to 48 hrs by patch-clamp recordings (reference value: -60 +/- 1.1 mV); assay type: functional
# [20] = Effect on action potential in Wistar rat DRG neuron assessed as resting potential at 0.6 mM after 12 to 48 hrs by patch-clamp recordings (reference value: -60 +/- 1.1 mV); assay type: functional
# [21] = Effect on action potential in Wistar rat DRG neuron assessed as resting potential at 1 mM after 12 to 48 hrs by patch-clamp recordings (reference value: -60 +/- 1.1 mV); assay type: functional
# [22] = Effect on action potential in Wistar rat DRG neuron assessed as resting potential at 3 mM after 12 to 48 hrs by patch-clamp recordings (reference value: -60 +/- 1.1 mV); assay type: functional
# [23] = Effect on action potential in Wistar rat DRG neuron assessed as input resistance at 0.03 mM after 12 to 48 hrs by patch-clamp recordings (reference value: 25.5 +/- 2.1 Momega); assay type: functional
# [24] = Effect on action potential in Wistar rat DRG neuron assessed as input resistance at 0.1 mM after 12 to 48 hrs by patch-clamp recordings (reference value: 25.5 +/- 2.1 Momega); assay type: functional
# [25] = Effect on action potential in Wistar rat DRG neuron assessed as input resistance at 0.3 mM after 12 to 48 hrs by patch-clamp recordings (reference value: 25.5 +/- 2.1 Momega); assay type: functional
# [26] = Effect on action potential in Wistar rat DRG neuron assessed as input resistance at 0.6 mM after 12 to 48 hrs by patch-clamp recordings (reference value: 25.5 +/- 2.1 Momega); assay type: functional
# [27] = Effect on action potential in Wistar rat DRG neuron assessed as input resistance at 1 mM after 12 to 48 hrs by patch-clamp recordings (reference value: 25.5 +/- 2.1 Momega); assay type: functional
# [28] = Effect on action potential in Wistar rat DRG neuron assessed as input resistance at 3 mM after 12 to 48 hrs by patch-clamp recordings (reference value: 25.5 +/- 2.1 Momega); assay type: functional
# [29] = Effect on action potential in Wistar rat DRG neuron assessed as maximum ascendant inclination at 0.03 mM after 12 to 48 hrs by patch-clamp recordings (reference value: 151.2 +/- 6.2 V/s); assay type: functional
# [30] = Effect on action potential in Wistar rat DRG neuron assessed as maximum ascendant inclination at 0.1 mM after 12 to 48 hrs by patch-clamp recordings (reference value: 151.2 +/- 6.2 V/s); assay type: functional
# [31] = Effect on action potential in Wistar rat DRG neuron assessed as maximum ascendant inclination at 0.3 mM after 12 to 48 hrs by patch-clamp recordings (reference value: 151.2 +/- 6.2 V/s); assay type: functional
# [32] = Effect on action potential in Wistar rat DRG neuron assessed as maximum ascendant inclination at 0.6 mM after 12 to 48 hrs by patch-clamp recordings (reference value: 151.2 +/- 6.2 V/s); assay type: functional
# [33] = Effect on action potential in Wistar rat DRG neuron assessed as maximum ascendant inclination at 1 mM after 12 to 48 hrs by patch-clamp recordings (reference value: 151.2 +/- 6.2 V/s); assay type: functional
# [34] = Effect on action potential in Wistar rat DRG neuron assessed as maximum ascendant inclination at 3 mM after 12 to 48 hrs by patch-clamp recordings (reference value: 151.2 +/- 6.2 V/s); assay type: functional
# [35] = Effect on action potential in Wistar rat DRG neuron assessed as maximum descendant inclination at 3 mM after 12 to 48 hrs by patch-clamp recordings (reference value: -104.7 +/- 3.6 V/s); assay type: functional
# [36] = Effect on action potential in Wistar rat DRG neuron assessed as duration at half maximal amplitute at 0.03 mM after 12 to 48 hrs by patch-clamp recordings (reference value: 1.6 +/- 0.1 ms); assay type: functional
# [37] = Effect on action potential in Wistar rat DRG neuron assessed as duration at half maximal amplitute at 0.1 mM after 12 to 48 hrs by patch-clamp recordings (reference value: 1.6 +/- 0.1 ms); assay type: functional
# [38] = Effect on action potential in Wistar rat DRG neuron assessed as duration at half maximal amplitute at 0.3 mM after 12 to 48 hrs by patch-clamp recordings (reference value: 1.6 +/- 0.1 ms); assay type: functional
# [39] = Effect on action potential in Wistar rat DRG neuron assessed as duration at half maximal amplitute at 0.6 mM after 12 to 48 hrs by patch-clamp recordings (reference value: 1.6 +/- 0.1 ms); assay type: functional
# Rattus norvegicus [40] = organism: Rattus norvegicus; test: Inhibition of voltage-gated sodium channel of Wistar rat dissociated DRG neuron assessed as inhibition of current induced of voltage-gated sodium current at -100 mV holding potential with 5 sec intervals at 3 mM after 120 secs by patch-clamp recordings
# Method in brief: (§2)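 Wistar rat DRG neurons dissociated with 1 mg/mL collagenase I (75 min) and 2.5 mg/mL trypsin (15 min) at 37 °C, plated on poly-D-lysine and used 12–48 h later. Whole-cell voltage clamp used 100 ms steps to 0 mV from −100 mV every 5 s, at room temperature. External solution: 20 mM NaCl with TEA, Cs and Cd, pH 7.4. Internal solution: CsCl, pH 7.2. Drug 0.01–10 mM, n = 50 cells, logistic fit.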
# [41] = Inhibition of voltage-gated sodium channel of Wistar rat dissociated DRG neuron assessed as inhibition of current induced of voltage-gated sodium current at -100 mV holding potential with 5 sec intervals by patch-clamp recordings; method in brief: as §2
# [42] = Blockade of action potential in Wistar rat DRG neuron after 12 to 48 hrs by intracellular recordings
# [43] = Effect on action potential in Wistar rat DRG neuron assessed as maximum descendant inclination at 1 mM by intracellular recording (reference value: -104.7 +/- 3.6 V/s)
# [44] = Effect on action potential in Wistar rat DRG neuron assessed as duration at half maximal amplitute at 1 mM by intracellular recording (reference value: 1.6 +/- 0.1 ms)
# [45] = Effect on action potential in Wistar rat DRG neuron assessed as duration at half maximal amplitute at 3 mM by intracellular recording (reference value: 1.6 +/- 0.1 ms)
# [46] = Effect on action potential in Wistar rat DRG neuron assessed as maximum descendant inclination at 0.1 mM by intracellular recording (reference value: -104.7 +/- 3.6 V/s)
# [47] = Effect on action potential in Wistar rat DRG neuron assessed as maximum descendant inclination at 0.3 mM by intracellular recording (reference value: -104.7 +/- 3.6 V/s)
# [48] = Effect on action potential in Wistar rat DRG neuron assessed as maximum descendant inclination at 0.6 mM by intracellular recording (reference value: -104.7 +/- 3.6 V/s)
# [49] = Effect on action potential in Wistar rat DRG neuron assessed as maximum descendant inclination at 0.03 mM by intracellular recording (reference value: -104.7 +/- 3.6 V/s)
# [50] = Effect on action potential in Wistar rat DRG neuron assessed as elevation in current threshold levels at 0.03 to 3 mM after 12 to 48 hrs by intracellular recordings relative to control
# Rattus norvegicus [51] = organism: Rattus norvegicus; test: Inhibition of voltage-gated sodium channel of […] rat dissociated DRG neuron assessed as inhibition of current induced of voltage-gated sodium current at holding potential by patch-clamp recordings; settings: concentration not given here
structure (smiles),measurement,setting,value
CCN(CC)CC(=O)Nc1c(C)cccc1C [LIDOCAINE],inhibition at 500 µM,[1],46%
same,IC50,[2],740 µM
Cc1ccc(C(C)C)cc1O [CARVACROL],inhibition,Sciatic nerve [3],Active
same,inhibition,Sciatic nerve [4],inactive
same,inhibition,Sciatic nerve [5],inactive
same,IC50,Sciatic nerve [6],500 µM
same,inhibition,Sciatic nerve [7],Active
same,inhibition,Sciatic nerve [8],Active
same,Activity,[9],4.16 V
same,Time,[10],75 microsec
same,inhibition at 500 µM,[1],50%
same,IC50,[2],500 µM
same,Activity,[11],77 mV
same,Activity,[12],53.9 mV
same,Activity,[13],43.9 mV
same,Activity,[14],32.1 mV
same,Activity,[15],4.2 mV
same,Activity,[16],0 mV
same,Activity,[17],-62.6 mV
same,Activity,[18],-60.2 mV
same,Activity,[19],-59.7 mV
same,Activity,[20],-60.2 mV
same,Activity,[21],-60.2 mV
same,Activity,[22],-57.5 mV
same,Activity,[23],29.3 MΩ
same,Activity,[24],26.7 MΩ
same,Activity,[25],27.1 MΩ
same,Activity,[26],23.3 MΩ
same,Activity,[27],26.3 MΩ
same,Activity,[28],20.8 MΩ
same,Activity,[29],128.6 V/s
same,Activity,[30],94.8 V/s
same,Activity,[31],84.4 V/s
same,Activity,[32],56.5 V/s
same,Activity,[33],4.4 V/s
same,Activity,[34],0 V/s
same,Activity,[35],0 V/s
same,Time,[36],1.6 ms
same,Time,[37],1.5 ms
same,Time,[38],0.9 ms
same,Time,[39],0.6 ms
same,inhibition,Rattus norvegicus [40],Active
same,IC50,[41],370 µM
same,IC50,[42],360 µM
same,Activity,[43],-4.5 V/s
same,Time,[44],0.2 ms
same,Time,[45],0 ms
same,Activity,[46],-78.9 V/s
same,Activity,[47],-62.7 V/s
same,Activity,[48],-48 V/s
same,Activity,[49],-102.2 V/s
same,Activity,[50],62.4%
same,inhibition,Rattus norvegicus [51],70%
